Measurements as given in ChEMBL document CHEMBL1123181 (J Med Chem, 1986).

Key:
[1] = target: T1, Angiotensin-converting enzyme (Oryctolagus cuniculus, UniProt P12822); assay: In vitro inhibition of Angiotensin I converting enzyme activity in rabbit lung; format: tissue-based; details: read-out: I50
T1 sequence (P12822 whole entry): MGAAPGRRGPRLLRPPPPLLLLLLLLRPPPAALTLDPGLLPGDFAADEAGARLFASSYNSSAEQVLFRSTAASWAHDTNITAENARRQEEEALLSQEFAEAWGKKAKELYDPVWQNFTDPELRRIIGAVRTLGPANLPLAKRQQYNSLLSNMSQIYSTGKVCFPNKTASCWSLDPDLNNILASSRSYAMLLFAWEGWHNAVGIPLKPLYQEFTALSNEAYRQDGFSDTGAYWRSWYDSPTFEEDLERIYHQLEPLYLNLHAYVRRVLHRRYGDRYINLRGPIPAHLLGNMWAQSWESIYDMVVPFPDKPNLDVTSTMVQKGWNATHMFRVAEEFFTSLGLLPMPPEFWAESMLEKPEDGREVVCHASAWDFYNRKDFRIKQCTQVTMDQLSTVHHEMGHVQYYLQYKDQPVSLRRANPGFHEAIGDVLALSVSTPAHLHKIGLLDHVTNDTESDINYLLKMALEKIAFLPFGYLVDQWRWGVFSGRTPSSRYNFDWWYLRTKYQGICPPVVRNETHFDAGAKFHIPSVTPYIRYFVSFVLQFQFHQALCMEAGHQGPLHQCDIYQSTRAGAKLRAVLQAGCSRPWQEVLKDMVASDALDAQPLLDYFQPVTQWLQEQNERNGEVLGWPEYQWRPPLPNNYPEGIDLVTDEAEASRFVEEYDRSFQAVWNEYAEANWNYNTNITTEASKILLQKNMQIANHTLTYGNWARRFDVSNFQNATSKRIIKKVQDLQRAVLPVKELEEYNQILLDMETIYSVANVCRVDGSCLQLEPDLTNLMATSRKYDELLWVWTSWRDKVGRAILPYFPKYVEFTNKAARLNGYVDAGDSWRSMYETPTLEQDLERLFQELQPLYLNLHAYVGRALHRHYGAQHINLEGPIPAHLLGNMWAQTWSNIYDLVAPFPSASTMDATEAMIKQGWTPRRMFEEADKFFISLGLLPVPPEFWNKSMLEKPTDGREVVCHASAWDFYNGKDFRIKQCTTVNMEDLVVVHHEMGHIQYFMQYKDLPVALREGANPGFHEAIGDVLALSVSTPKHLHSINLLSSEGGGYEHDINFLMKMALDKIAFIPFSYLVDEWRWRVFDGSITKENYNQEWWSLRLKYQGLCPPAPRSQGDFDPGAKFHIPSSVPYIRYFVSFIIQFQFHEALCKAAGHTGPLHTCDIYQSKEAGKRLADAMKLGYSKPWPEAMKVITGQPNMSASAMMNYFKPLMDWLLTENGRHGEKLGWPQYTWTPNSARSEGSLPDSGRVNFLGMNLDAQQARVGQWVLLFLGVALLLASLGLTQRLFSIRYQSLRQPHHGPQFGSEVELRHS

[2] = target: Angiotensin-converting enzyme (Rattus norvegicus) (UniProt P47820); assay: The time to 50% recovery of the angiotensin I response was measured after po administration at 0.3 mg/kg; 10-30
Rattus norvegicus [3] = assay: Maximum percent change in mean arterial pressure by the compound over control after po administration at 100 mg/kg dosage; -(-27-45); format: functional, Artery
Outline: (§1)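 Spontaneously hypertensive rats kept on a sodium-deficient diet received the agent orally. Value = maximum % change in mean arterial pressure over control. Duration = time outside a control area, defined as the means ±2 SD of arterial pressure and heart rate readings from 45 control rats.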

[4] = target: Angiotensin-converting enzyme (Rattus norvegicus) (UniProt P47820); assay: Percentage inactivation of the angiotensin I induced vasopressor response in normotensive conscious rats after po administration at dose 0.3 mg/kg; 45-50
Rattus norvegicus [5] = assay: Time taken by the compound to change arterial pressure outside the control area at a dose of 100 mg/kg, po; 15->24; format: functional, Artery
Outline: (§2)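 Spontaneously hypertensive rats kept on a sodium-deficient diet, single oral dose, arterial pressure and heart rate monitored. Duration is the time pressure lies outside a control area, defined as the means (±2 standard deviations) of arterial pressure and heart rate readings from 45 control rats. Range given across animals.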

[6] = target: Angiotensin-converting enzyme (Rattus norvegicus) (UniProt P47820); assay: The time to 50% recovery of the angiotensin I response was measured after po administration at 0.15 mg/kg; 10-20
[7] = target: Angiotensin-converting enzyme (Rattus norvegicus) (UniProt P47820); assay: Percentage inactivation of the angiotensin I induced vasopressor response in normotensive conscious rats after po administration at dose 0.15 mg/kg
[8] = target: T1, Angiotensin-converting enzyme; assay: In vitro inhibition of Angiotensin I converting enzyme activity at pH 8.5 in rabbit lung; format: tissue-based; details: read-out: I50
Rattus norvegicus [9] = assay: Maximum percent change in mean arterial pressure by the compound over control after ip administration at 100 mg/kg dosage; 9-14; details: route intraperitoneal
[10] = target: Angiotensin-converting enzyme (Rattus norvegicus) (UniProt P47820); assay: Percentage inactivation of the angiotensin I induced vasopressor response in normotensive conscious rats after po administration at dose 0.80 mg/kg; 50-55
[11] = target: Angiotensin-converting enzyme (Rattus norvegicus) (UniProt P47820); assay: The time to 50% recovery of the angiotensin I response was measured after po administration at 0.8 mg/kg; 35-50
Rattus norvegicus [12] = assay: Maximum percent change in mean arterial pressure by the compound over control after po administration at 100 mg/kg dosage; -(-32-40); format: functional, Artery; outline: as §1
Rattus norvegicus [13] = assay: Time taken by the compound to change arterial pressure outside the control area at a dose of 100 mg/kg, po; format: functional, Artery; outline: as §2
[14] = target: Angiotensin-converting enzyme (Rattus norvegicus) (UniProt P47820); assay: Percentage inactivation of the angiotensin I induced vasopressor response in normotensive conscious rats after po administration at dose 0.15 mg/kg; 65-69
Rattus norvegicus [15] = assay: Time taken by the compound to change arterial pressure outside the control area at a dose of 100 mg/kg, po; 2-12.5; format: functional, Artery; outline: as §2
Rattus norvegicus [16] = assay: Maximum percent change in mean arterial pressure by the compound over control after po administration at 100 mg/kg dosage; -(15-27); format: functional, Artery; outline: as §1
Rattus norvegicus [17] = assay: The time to 50% recovery of the angiotensin I response was measured after po administration at 0.15 mg/kg; 10-50
Rattus norvegicus [18] = assay: Maximum percent change in mean arterial pressure by the compound over control after po administration at 100 mg/kg dosage; -(17-29); format: functional, Artery; outline: as §1
Rattus norvegicus [19] = assay: Time taken by the compound to change arterial pressure outside the control area at a dose of 100 mg/kg, po; 5.5-15; format: functional, Artery; outline: as §2
[20] = target: Angiotensin-converting enzyme (Rattus norvegicus) (UniProt P47820); assay: The time to 50% recovery of the angiotensin I response was measured after po administration at 0.6 mg/kg; 40-50
[21] = target: Angiotensin-converting enzyme (Rattus norvegicus) (UniProt P47820); assay: Percentage inactivation of the angiotensin I induced vasopressor response in normotensive conscious rats after po administration at dose 0.60 mg/kg; 50-55
[22] = target: Angiotensin-converting enzyme (Rattus norvegicus) (UniProt P47820); assay: The time to 50% recovery of the angiotensin I response was measured after po administration at 0.15 mg/kg; 10-40
[23] = target: Angiotensin-converting enzyme (Rattus norvegicus) (UniProt P47820); assay: Percentage inactivation of the angiotensin I induced vasopressor response in normotensive conscious rats after po administration at dose 0.15 mg/kg; 55-76
Rattus norvegicus [24] = assay: Maximum percent change in mean arterial pressure by the compound over control after po administration at 100 mg/kg dosage; format: functional, Artery; outline: as §1
[25] = target: Angiotensin-converting enzyme (Rattus norvegicus) (UniProt P47820); assay: Percentage inactivation of the angiotensin I induced vasopressor response in normotensive conscious rats after po administration at dose 1.5 mg/kg; 71-81
[26] = target: Angiotensin-converting enzyme (Rattus norvegicus) (UniProt P47820); assay: The time to 50% recovery of the angiotensin I response was measured after po administration at 1.5 mg/kg; 70-90
Rattus norvegicus [27] = assay: Time taken by the compound to change arterial pressure outside the control area at a dose of 50 mg/kg, po; 3-19.5; format: functional, Artery; outline: as §2
Rattus norvegicus [28] = assay: Maximum percent change in mean arterial pressure by the compound over control after po administration at 50 mg/kg dosage; -(31-34); format: functional, Artery; outline: as §1
[29] = target: T1, Angiotensin-converting enzyme; assay: Compound was tested in vitro for inhibition of activity of rabbit lung Angiotensin I converting enzyme at pH 8.5; 0.14-10; details: read-out: I50

Sequence of Angiotensin-converting enzyme (Rattus norvegicus) (P47820 whole entry, looked up): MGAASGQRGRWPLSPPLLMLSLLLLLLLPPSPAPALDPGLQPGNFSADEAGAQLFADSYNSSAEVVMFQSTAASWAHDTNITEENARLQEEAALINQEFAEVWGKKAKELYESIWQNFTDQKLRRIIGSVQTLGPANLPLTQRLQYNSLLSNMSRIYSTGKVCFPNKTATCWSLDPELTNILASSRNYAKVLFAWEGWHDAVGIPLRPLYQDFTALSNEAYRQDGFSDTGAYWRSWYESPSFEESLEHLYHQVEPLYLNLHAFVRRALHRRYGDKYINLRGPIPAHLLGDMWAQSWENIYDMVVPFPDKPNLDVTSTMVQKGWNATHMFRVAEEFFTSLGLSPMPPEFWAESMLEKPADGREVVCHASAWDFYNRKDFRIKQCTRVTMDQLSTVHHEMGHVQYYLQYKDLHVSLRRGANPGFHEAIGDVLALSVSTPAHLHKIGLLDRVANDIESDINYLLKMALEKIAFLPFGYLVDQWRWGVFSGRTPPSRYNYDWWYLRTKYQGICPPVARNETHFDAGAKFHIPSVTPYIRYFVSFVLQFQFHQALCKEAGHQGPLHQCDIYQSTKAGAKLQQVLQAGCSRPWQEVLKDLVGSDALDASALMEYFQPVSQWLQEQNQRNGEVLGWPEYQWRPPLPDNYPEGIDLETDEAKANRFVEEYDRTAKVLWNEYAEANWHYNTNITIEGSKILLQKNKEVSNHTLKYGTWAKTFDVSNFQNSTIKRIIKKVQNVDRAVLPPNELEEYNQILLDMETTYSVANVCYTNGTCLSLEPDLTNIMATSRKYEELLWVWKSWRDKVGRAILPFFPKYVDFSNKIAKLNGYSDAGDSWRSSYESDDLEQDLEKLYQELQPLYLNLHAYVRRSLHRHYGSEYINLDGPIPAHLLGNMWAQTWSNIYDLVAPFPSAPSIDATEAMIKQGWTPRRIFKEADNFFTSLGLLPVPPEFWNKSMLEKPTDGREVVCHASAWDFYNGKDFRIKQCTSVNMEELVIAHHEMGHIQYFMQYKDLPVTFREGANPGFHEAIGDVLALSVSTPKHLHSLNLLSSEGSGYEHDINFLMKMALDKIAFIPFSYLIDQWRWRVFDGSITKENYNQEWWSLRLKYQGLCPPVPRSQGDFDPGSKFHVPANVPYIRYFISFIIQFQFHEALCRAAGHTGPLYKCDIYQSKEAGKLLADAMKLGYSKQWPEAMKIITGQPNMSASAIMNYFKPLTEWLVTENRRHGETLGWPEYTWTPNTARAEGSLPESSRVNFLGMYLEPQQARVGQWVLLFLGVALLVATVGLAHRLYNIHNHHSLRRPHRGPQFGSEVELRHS

## C[C@@H]1CSC(=O)[C@@H]2Cc3ccccc3CN2C1=O
[1]
  IC50: 0.012 µM
[2]
  Duration: 10 min
Rattus norvegicus [3]
  MAP: -27%
[4]
  inhibition: 45%
Rattus norvegicus [5]
  Duration: 900 min

## O=C1CN(C2CCCC2)C(=O)c2ccccc2S1
[1]
  IC50: 4.5 µM
[6]
  Duration: 10 min
[7]
  inhibition: 5%
[8]
  IC50: 4.8 µM
Rattus norvegicus [9]
  MAP: 9%

## COc1cccc2c1SC(=O)CN(C1CCCC1)C2=O
[1]
  IC50: 0.4 µM
[10]
  inhibition: 50%
[11]
  Duration: 35 min
Rattus norvegicus [12]
  MAP: -32%
[8]
  IC50: 0.38 µM
Rattus norvegicus [13]
  Duration: >24 h

## CC1CSC(=O)CN(C2CCCC2)C1=O (configuration not stated)
[1]
  IC50: 0.013 µM
[14]
  inhibition: 65%
Rattus norvegicus [15]
  Duration: 2 h
[8]
  IC50: 0.018 µM
Rattus norvegicus [16]
  MAP: -15%
Rattus norvegicus [17]
  Duration: 10 min

## O=C1CN(C2CCCC2)C(=O)c2cccc(Cl)c2S1
[1]
  IC50: 0.21 µM
Rattus norvegicus [18]
  MAP: -17%
Rattus norvegicus [19]
  Duration: 5.5 h
[20]
  Duration: 40 min
[8]
  IC50: 0.28 µM
[21]
  inhibition: 50%

## Cc1ccc(N2CC(=O)SCC(C)C2=O)cc1 (configuration not stated)
[1]
  IC50: 0.021 µM
[22]
  Duration: 10 min
[23]
  inhibition: 55%
[8]
  IC50: 0.005 µM
Rattus norvegicus [24]
  MAP: -37%
Rattus norvegicus [13]
  Duration: > 24 h

## Cc1ccc(N2CC(=O)SC(C)C2=O)cc1 (configuration not stated)
[1]
  IC50: 0.085 µM
[25]
  inhibition: 71%
[26]
  Duration: 70 min
Rattus norvegicus [27]
  Duration: 3 h
Rattus norvegicus [28]
  MAP: -31%
[8]
  IC50: 0.026 µM

## CC1SC(=O)C2CSCN2C1=O (configuration not stated)
[1]
  IC50: 0.38 µM
[29]
  IC50: 0.14 µM
